Activity calls are given as the source filed them. The rule behind the calls is not given here.
System: Vesicular stomatitis virus
Experiment: Antiviral activity against pseudotype VSV harbouring glycoprotein infected human 293T/ACE2 cells assessed as inhibition of viral infection measured after 48 hrs by luciferase reporter gene assay
Format: functional, organism-based
Outline: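 293T-ACE2 cells (20,000/well) were seeded and treated 24 h later with graded compound concentrations mixed with pseudovirus supernatant, then incubated 48 h. The HIV-based pseudovirus (pNL4-3.Luc.R-E-) carried SARS-CoV-2 S or VSV-G and was made by co-transfecting HEK293T cells; supernatant was harvested at 48 h and filtered (0.45 µm). Read-out was luciferase activity in cell lysates. Sal-C was the positive control.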

Structure (SMILES) | inhibition
C[C@@H]1O[C@@H](O[C@H]2[C@H](O[C@H]3CC[C@]4(C)[C@H]5CC=C6[C@@H]7CC(C)(C)CC[C@]7(C(=O)NCc7ccccc7F)CC[C@@]6(C)[C@]5(C)CC[C@H]4C3(C)C)O[C@H](CO)[C@@H](O[C@@H]3O[C@@H](C)[C@H](O)[C@@H](O)[C@H]3O)[C@@H]2O)[C@H](O)[C@H](O)[C@H]1O | inactive
C[C@@H]1O[C@@H](O[C@H]2[C@H](O[C@H]3CC[C@]4(C)[C@H]5CC=C6[C@@H]7CC(C)(C)CC[C@]7(C(=O)NCc7cccs7)CC[C@@]6(C)[C@]5(C)CC[C@H]4C3(C)C)O[C@H](CO)[C@@H](O[C@@H]3O[C@@H](C)[C@H](O)[C@@H](O)[C@H]3O)[C@@H]2O)[C@H](O)[C@H](O)[C@H]1O | inactive
COc1ccccc1NC(=O)[C@]12CCC(C)(C)C[C@H]1C1=CC[C@@H]3[C@@]4(C)CC[C@H](O[C@@H]5O[C@H](CO)[C@@H](O[C@@H]6O[C@@H](C)[C@H](O)[C@@H](O)[C@H]6O)[C@H](O)[C@H]5O[C@@H]5O[C@@H](C)[C@H](O)[C@@H](O)[C@H]5O)C(C)(C)[C@@H]4CC[C@@]3(C)[C@]1(C)CC2 | inactive
C[C@@H]1O[C@@H](O[C@H]2[C@H](O[C@H]3CC[C@]4(C)[C@H]5CC=C6[C@@H]7CC(C)(C)CC[C@]7(C(=O)NCc7ccccc7)CC[C@@]6(C)[C@]5(C)CC[C@H]4C3(C)C)O[C@H](CO)[C@@H](O[C@@H]3O[C@@H](C)[C@H](O)[C@@H](O)[C@H]3O)[C@@H]2O)[C@H](O)[C@H](O)[C@H]1O | inactive

From ChEMBL document CHEMBL4811231, “Discovery and structural optimization of 3-O-β-chacotriosyl oleanane-type triterpenoids as potent entry inhibitors of SARS-CoV-2 virus infections” (Eur J Med Chem, 2021)
